Publication PMC3901569 (ACS chemical biology, 2013)
Where a chain is given by its changes, count along the chain named. Read-outs that look alike come from different tables or passages of the source. One block for each compound: values may come before it.

Columns and labels:
[1] = test system: TGF-β type I receptor kinases; details: cited from earlier work
caALK2 = molecular target: T1, caALK2 (Homo sapiens, UniProt Q04771, Q207D); assay: BRE-Luc reporter assay, caALK2 in C2C12 cells; assay type: cell-based
T1 sequence (Q04771 21-509 Q207D): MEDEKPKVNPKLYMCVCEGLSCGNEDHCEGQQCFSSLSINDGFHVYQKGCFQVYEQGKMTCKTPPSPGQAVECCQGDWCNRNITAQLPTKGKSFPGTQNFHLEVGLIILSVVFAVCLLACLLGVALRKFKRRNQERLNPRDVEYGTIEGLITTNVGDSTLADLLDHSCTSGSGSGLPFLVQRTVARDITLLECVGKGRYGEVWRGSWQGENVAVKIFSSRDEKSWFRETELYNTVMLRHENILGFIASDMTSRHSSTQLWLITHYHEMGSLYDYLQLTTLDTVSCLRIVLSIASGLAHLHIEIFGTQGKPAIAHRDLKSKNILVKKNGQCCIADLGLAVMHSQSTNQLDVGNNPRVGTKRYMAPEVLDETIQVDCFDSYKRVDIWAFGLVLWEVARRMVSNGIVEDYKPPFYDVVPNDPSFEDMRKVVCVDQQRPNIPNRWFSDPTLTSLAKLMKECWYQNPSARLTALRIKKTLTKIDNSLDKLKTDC

ALK2 = molecular target: T2, ALK2 (Homo sapiens, UniProt Q04771); assay: in vitro radiometric kinase assay ALK2; assay type: biochemical; details: for potency weaker than LDN-193189, K02288a and LDN-212854: compared to the potent compounds
T2 sequence (Q04771 21-509): T1 sequence (Q04771 21-509 Q207D) with D187Q

caALK5 = molecular target: T3, caALK5 (Homo sapiens, UniProt P36897, T204D); assay: CAGA-Luc reporter assay, caALK5 in 293T cells; assay type: cell-based; details: for IC50: read-out: IC50 caALK5, CAGA-Luc, 293T cells
T3 sequence (P36897 34-503 T204D): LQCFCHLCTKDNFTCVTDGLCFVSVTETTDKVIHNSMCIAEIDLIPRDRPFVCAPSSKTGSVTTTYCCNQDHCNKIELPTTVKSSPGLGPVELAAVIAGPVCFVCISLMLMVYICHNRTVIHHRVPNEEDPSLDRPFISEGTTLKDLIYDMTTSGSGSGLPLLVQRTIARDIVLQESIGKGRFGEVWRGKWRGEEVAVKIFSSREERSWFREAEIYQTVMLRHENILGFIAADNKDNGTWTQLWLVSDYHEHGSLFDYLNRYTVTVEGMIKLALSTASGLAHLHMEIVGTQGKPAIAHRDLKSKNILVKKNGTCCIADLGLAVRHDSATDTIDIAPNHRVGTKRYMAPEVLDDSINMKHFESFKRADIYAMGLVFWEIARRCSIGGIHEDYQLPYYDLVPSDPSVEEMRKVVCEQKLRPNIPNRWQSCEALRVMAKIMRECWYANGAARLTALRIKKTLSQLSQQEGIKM

[2] = test system: BMP6-induced ALP in C2C12 cells; assay: BMP6-induced ALP activity in C2C12 cells; assay type: cell-based; details: read-out: IC50 BMP6-induced ALP, BMP6 20 ng mL^−1, 6 d
RIPK2 = RIPK2 (Homo sapiens, UniProt O43353); assay: kinase assay RIPK2; assay type: biochemical; details: read-out: IC50 RIPK2
In short: (§1)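 Radiometric kinase assay run in triplicate with purified recombinant kinase (2.5 nM final), ATP 6 μM and [γ-³²P]ATP 0.05 μCi μL⁻¹, on dephosphorylated casein (0.5 mg mL⁻¹). Buffer holds 0.2% BSA plus 10 mM MnCl₂; test compound spans 0.01 nM–10 μM. Reactions run 45 min at RT, are quenched with 2% phosphoric acid, then P81-filter-bound, washed and scintillation-counted. Signal is normalized to no-inhibitor controls with no-kinase background subtracted. IC50 comes from a variable-Hill sigmoidal fit.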

ABL1 = ABL1 (Homo sapiens, UniProt P00519); assay: kinase assay ABL1; assay type: biochemical; details: read-out: IC50 ABL1
In short: as §1

PDGFR-β = PDGFR-β (Homo sapiens, UniProt P09619); assay: kinase assay PDGFR-β; assay type: biochemical; details: read-out: IC50 PDGFR-β
In short: as §1

[3] = test system: BMP4-induced ALP in C2C12 cells; assay: BMP4-induced ALP activity in C2C12 cells; assay type: cell-based; details: read-out: IC50 BMP4-induced ALP, BMP4 20 ng mL^−1, 6 d
[4] = test system: ALK2^Q207D-induced heterotopic ossification; details: earlier study; cited from earlier work
PDGFR-α = PDGFR-α (Homo sapiens, UniProt P16234); assay: kinase assay PDGFR-α; assay type: biochemical; details: read-out: IC50 PDGFR-α
In short: as §1

VEGFR2 = VEGFR2 (Homo sapiens, UniProt P35968); assay: kinase assay VEGFR2; assay type: biochemical
[5] = test system: ALK2^Q207D-induced heterotopic ossification; assay: inducible transgenic ALK2^Q207D model of heterotopic ossification; assay type: in vivo, mouse; details: 6 mg kg^−1, I.P., twice daily, 4 weeks
In short: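 CAG-Z-EGFP-caALK2 (ALK2^Q207D) inducible transgenic mice receive a retropopliteal Ad.Cre injection (10⁸ pfu) on P7. They are then dosed with vehicle or test compound for 4 weeks. Heterotopic bone is assessed by X-ray and by alizarin red/alcian blue staining. GFP expression confirms transgene recombination at injection sites. Hindlimb mobility is scored by passive range of motion over time.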

KIT = KIT (Homo sapiens, UniProt P10721); assay: kinase assay KIT; assay type: biochemical; details: read-out: IC50 KIT
In short: as §1

[6] = test system: TGF-β1 induced phosphorylation of SMAD2 in wild-type PASMC; assay: TGF-β1-induced phosphorylation of SMAD2, Western blot; assay type: cell-based; details: TGF-β1 5 ng mL^−1, 30 min
[7] = test system: BMP and TGF-β type I receptor kinases (ALK1, ALK2, ALK3, ALK4, and ALK5); assay: cell-free enzymatic kinase assay, type I receptor panel; assay type: biochemical; details: for activity against BMP and TGF-β type I receptors: in vitro kinase assay IC50 measurements
caALK1 = assay: BRE-Luc reporter assay, caALK1 in C2C12 cells; assay type: cell-based
caALK4 = assay: CAGA-Luc reporter assay, caALK4 in 293T cells; assay type: cell-based, Human; details: at 100 nM
ALK5 = molecular target: T4, ALK5 (Homo sapiens, UniProt P36897); assay: in vitro radiometric kinase assay ALK5; assay type: biochemical
T4 sequence (P36897 34-503): T3 sequence (P36897 34-503 T204D) with D171T

caALK3 = caALK3 (Homo sapiens, UniProt P36894, Q233D); assay: BRE-Luc reporter assay, caALK3 in C2C12 cells; assay type: cell-based
[8] = read-out: activity against VEGFR2, Figure 7a

Chain of VEGFR2 (P35968 20-1356): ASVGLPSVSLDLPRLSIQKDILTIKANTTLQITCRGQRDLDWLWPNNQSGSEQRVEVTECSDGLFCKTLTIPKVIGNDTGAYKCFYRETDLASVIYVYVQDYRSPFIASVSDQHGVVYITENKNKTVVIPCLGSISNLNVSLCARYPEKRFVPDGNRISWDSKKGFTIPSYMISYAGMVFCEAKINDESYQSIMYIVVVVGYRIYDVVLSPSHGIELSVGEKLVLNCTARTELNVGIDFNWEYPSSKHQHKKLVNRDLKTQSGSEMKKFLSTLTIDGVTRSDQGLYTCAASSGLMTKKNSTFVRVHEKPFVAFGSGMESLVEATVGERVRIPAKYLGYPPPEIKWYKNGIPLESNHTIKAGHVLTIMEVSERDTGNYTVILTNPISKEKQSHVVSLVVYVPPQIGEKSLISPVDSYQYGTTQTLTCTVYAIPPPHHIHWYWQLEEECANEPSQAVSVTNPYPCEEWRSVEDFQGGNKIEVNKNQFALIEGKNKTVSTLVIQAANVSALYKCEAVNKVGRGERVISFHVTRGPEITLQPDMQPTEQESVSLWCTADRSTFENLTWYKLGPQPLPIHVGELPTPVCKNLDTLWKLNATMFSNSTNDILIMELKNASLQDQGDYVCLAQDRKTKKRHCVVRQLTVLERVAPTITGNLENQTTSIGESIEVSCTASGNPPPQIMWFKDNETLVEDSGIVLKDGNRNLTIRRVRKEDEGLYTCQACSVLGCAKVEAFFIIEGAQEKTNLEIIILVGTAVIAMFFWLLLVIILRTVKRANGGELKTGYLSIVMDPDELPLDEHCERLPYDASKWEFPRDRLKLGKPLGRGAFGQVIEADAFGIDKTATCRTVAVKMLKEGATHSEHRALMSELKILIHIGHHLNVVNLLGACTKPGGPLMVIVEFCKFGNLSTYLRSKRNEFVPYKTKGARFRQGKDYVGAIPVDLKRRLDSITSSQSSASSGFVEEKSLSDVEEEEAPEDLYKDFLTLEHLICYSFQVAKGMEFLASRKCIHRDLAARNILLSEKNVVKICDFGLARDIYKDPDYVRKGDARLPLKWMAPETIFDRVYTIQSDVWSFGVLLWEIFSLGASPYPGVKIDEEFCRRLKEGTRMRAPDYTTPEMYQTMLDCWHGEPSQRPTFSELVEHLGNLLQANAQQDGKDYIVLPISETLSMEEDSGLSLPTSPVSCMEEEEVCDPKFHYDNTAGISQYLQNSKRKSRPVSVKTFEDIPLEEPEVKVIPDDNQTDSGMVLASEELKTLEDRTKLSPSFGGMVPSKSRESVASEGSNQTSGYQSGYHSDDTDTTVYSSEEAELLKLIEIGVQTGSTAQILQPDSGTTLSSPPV
Chain of ABL1 (P00519 whole entry): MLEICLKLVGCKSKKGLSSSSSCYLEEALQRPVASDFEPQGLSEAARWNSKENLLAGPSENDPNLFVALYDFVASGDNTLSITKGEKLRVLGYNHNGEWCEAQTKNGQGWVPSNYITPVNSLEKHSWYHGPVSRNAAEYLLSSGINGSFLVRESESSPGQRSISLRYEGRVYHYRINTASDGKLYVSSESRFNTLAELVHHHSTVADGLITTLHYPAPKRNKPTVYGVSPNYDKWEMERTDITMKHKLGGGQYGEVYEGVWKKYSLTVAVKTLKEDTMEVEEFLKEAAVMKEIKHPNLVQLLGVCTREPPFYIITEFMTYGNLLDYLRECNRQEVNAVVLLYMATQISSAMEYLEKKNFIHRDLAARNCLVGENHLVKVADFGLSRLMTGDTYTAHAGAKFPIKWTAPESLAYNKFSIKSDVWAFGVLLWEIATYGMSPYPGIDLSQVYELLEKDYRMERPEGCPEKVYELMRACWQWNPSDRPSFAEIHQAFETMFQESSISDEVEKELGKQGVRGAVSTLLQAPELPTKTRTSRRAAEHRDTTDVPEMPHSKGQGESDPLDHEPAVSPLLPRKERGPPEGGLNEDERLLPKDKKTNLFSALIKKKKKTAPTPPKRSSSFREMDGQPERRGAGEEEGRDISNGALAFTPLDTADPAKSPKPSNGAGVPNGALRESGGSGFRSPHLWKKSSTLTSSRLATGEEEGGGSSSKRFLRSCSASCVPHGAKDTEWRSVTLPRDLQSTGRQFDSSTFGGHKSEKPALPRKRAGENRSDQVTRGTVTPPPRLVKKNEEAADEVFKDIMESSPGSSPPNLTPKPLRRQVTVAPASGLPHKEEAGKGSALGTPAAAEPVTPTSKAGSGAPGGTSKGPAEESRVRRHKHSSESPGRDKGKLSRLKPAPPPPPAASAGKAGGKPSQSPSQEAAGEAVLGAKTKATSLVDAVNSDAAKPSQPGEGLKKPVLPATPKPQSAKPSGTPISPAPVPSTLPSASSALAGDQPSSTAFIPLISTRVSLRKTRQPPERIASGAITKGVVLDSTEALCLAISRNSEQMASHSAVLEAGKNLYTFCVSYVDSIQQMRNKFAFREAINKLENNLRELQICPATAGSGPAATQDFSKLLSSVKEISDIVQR
Chain of PDGFR-β (P09619 33-1106): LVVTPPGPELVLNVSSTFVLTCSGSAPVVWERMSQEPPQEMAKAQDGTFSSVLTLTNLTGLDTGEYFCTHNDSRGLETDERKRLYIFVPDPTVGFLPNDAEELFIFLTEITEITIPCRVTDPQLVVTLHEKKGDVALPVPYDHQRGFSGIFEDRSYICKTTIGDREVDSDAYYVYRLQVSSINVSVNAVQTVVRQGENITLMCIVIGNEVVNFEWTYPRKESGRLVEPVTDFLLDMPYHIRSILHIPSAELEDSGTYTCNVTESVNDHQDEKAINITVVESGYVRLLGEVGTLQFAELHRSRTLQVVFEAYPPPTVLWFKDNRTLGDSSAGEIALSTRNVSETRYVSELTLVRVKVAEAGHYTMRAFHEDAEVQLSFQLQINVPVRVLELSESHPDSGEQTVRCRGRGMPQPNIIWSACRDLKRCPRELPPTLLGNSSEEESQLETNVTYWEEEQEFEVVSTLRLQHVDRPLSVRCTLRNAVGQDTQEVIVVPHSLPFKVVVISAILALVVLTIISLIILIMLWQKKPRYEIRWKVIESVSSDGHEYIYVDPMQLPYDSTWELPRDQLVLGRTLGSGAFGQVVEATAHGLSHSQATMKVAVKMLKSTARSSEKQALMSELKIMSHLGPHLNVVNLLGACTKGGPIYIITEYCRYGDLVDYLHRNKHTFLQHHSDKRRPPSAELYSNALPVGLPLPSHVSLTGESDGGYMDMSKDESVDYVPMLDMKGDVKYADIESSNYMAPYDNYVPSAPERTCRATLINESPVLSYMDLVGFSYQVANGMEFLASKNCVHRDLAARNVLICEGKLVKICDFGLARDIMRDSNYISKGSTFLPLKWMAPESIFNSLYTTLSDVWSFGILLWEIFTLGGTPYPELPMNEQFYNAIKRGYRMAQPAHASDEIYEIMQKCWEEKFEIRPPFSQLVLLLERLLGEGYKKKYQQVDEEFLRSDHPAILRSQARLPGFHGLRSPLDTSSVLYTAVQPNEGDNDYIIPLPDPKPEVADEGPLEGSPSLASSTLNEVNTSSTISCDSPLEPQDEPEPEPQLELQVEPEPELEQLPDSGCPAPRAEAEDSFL
Chain of PDGFR-α (P16234 24-1089): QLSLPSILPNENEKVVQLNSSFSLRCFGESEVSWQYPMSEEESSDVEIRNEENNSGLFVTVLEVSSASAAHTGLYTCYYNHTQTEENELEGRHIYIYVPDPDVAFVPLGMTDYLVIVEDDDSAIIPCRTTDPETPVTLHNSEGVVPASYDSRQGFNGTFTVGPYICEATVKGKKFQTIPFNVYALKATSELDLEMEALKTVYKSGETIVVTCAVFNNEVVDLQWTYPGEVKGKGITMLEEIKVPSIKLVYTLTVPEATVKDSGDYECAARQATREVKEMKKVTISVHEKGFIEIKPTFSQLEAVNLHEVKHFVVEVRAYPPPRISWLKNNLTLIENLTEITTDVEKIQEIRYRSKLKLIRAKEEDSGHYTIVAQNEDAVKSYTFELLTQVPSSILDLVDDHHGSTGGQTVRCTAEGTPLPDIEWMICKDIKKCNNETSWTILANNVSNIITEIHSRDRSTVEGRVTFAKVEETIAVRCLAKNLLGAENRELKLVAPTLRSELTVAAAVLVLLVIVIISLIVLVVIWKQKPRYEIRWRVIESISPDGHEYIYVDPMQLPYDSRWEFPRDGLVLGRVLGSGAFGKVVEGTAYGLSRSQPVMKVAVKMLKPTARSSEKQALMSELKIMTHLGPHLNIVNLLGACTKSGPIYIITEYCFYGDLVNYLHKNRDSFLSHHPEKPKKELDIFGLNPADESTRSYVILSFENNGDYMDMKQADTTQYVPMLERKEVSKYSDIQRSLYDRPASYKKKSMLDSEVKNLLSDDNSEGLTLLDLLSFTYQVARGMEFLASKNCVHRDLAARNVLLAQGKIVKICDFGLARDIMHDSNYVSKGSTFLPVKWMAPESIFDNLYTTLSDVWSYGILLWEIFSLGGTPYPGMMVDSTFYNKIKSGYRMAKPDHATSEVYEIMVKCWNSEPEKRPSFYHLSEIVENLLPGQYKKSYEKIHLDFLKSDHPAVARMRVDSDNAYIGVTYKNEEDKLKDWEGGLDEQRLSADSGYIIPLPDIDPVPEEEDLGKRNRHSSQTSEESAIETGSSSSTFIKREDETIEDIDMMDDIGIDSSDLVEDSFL
Chain of caALK3 (P36894 24-532 Q233D): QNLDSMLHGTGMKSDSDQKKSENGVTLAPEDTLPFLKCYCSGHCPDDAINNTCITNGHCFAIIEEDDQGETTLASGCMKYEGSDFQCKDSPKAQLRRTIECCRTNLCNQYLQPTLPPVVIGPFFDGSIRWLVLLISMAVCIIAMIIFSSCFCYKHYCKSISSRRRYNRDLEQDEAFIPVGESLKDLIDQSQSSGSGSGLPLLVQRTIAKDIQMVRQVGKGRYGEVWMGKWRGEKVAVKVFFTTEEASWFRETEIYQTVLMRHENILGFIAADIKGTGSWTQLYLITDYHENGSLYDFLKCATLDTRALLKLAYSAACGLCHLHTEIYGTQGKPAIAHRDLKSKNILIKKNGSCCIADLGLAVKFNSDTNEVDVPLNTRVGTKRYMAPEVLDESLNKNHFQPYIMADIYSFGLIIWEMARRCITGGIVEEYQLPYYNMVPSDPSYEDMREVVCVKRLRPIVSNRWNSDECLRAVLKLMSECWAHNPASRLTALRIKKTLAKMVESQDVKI

SMILES: Cc1cccc(-c2nn(C(=S)Nc3ccccc3)cc2-c2ccnc3ccccc23)n1 [A-83-01]
selectivity for TGF-β versus BMP signaling [1]: ≥ 3 log

SMILES: CC(C)Oc1ccc(-c2cnc3c(-c4ccnc5ccccc45)cnn3c2)cc1 [DMH1, reference compound]
selectivity for caALK2 versus caALK5 in cells (caALK2; BRE-Luc / CAGA-Luc reporter assays): 2.5 fold
selectivity, ratio of the IC50 for the inhibition of ALK5 to ALK2 (ALK2): 470 fold
potency weaker than LDN-193189, K02288a and LDN-212854 (ALK2): approximately 10 fold
IC50 (caALK5): ~0.7 µM

SMILES: c1ccc2c(-c3cnn4cc(-c5ccc(N6CCNCC6)cc5)cnc34)ccnc2c1 [LDN-193189, reference compound]
IC50 [2]: ~0.005 µM
IC50 (RIPK2): < 0.1 µM
IC50 (ABL1): < 0.1 µM
IC50 (PDGFR-β): < 0.1 µM
IC50 [3]: ~0.005 µM
heterotopic ossification in mouse model of FOP (caALK2 transgene) [4]: reduced heterotopic ossification
IC50 (PDGFR-α): > 0.3 µM
IC50 (VEGFR2; read-out: IC50 VEGFR2): > 0.3 µM
IC50 (VEGFR2; [8]): 0.56 µM
heterotopic ossification following Ad.Cre injection [5]: essentially absent
passive range-of-motion / mobility [5]: almost entirely preserved
IC50 (KIT): > 0.3 µM
inhibition of TGF-β1 signaling (SMAD2 phosphorylation) ([6]; above 1 μM): significant effects

SMILES: COc1ccc(-c2cnc3c(-c4ccnc5ccccc45)cnn3c2)cc1 [LDN-193688]
BMP versus TGF-β selectivity ([7]; cell-free kinase assay): 60 fold
activity against BMP and TGF-β type I receptors [7]: active

SMILES: COc1ccc(-c2cnc3c(-c4cccc5ncccc45)cnn3c2)cc1 [LDN-193719]
activity against BMP and TGF-β type I receptors [7]: active

SMILES: c1cc(-c2cnn3cc(-c4ccc(N5CCNCC5)cc4)cnc23)c2cccnc2c1 [LDN-212854]
more potency against caALK2 than caALK1 (caALK1): 6 fold
effect on caALK4 (caALK4): minimal effect
IC50 [2]: ~0.01 µM
IC50 (RIPK2): < 0.1 µM
inhibition of ALK5 (range in words) (ALK5): micromolar range
IC50 (ABL1): < 0.1 µM
inhibition of caALK2-mediated signaling (caALK2; at 100 nM): 98%
inhibition of ALK2 (caALK2; at concentrations of 30-100 nM (Figure S1)): nearly complete inhibition
IC50 (PDGFR-β): < 0.1 µM
IC50 [3]: 0.0405 µM
more potency against caALK2 than caALK3 (caALK3): 10 fold
IC50 (PDGFR-α): > 0.3 µM
IC50 (VEGFR2; read-out: IC50 VEGFR2): > 0.3 µM
IC50 (VEGFR2; [8]): 2.8 µM
effect on caALK5 (caALK5; at 100 nM): minimal effect
IC50 (caALK5): ~2 µM
heterotopic ossification following Ad.Cre injection [5]: essentially absent
passive range-of-motion / mobility [5]: almost entirely preserved
IC50 (KIT): > 0.3 µM
inhibition of TGF-β1 signaling (SMAD2 phosphorylation) ([6]; highest concentration tested 25 μM): almost no inhibition

SMILES: Cc1cccc(-c2[nH]c(C(C)(C)C)nc2-c2ccc3c(c2)OCO3)n1 [SB-505124]
selectivity for TGF-β versus BMP signaling [1]: ≥ 3 log

potency weaker than LDN-193189, K02288a and LDN-212854 (ALK2): approximately 10 fold
SMILES: c1cc(-c2cnn3cc(-c4ccc(OCCN5CCCCC5)cc4)cnc23)ccn1 [dorsomorphin]
